# Source: PubChem BioAssay
# GRK2 aptamer HTS = human GRK2 inhibition via aptamer displacement. AID 488847. inhibition of aptamer binding, % at 10 µM. 330,000 compounds, 0.59% hits. bead flow cytometry, FAM-aptamer displacement from GRK2;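 active = inhibition of aptamer binding above 40%, roughly 3 SD of noise, on plates passing a quality check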;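 note: median bead fluorescence of bound FAM aptamer so fluorescent compounds give negative values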
# CAL PDZ FP-1 = blocks peptide binding to the human CAL PDZ domain; Q9HD26; purified CAL PDZ, TMR-peptide fluorescence polarization, 1 h; inhibition, % at 24.9 µM; 300,000 compounds, 0.92% hits;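 active = mean inhibition of at least 30% with at least half of replicates also reaching 30%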;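 note: 0% = DMSO neutral control and 100% = excess unlabeled competitor peptide PRC23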
# Tn7 DDE FP = disrupts Tn7 cyclic peptide binding to fibrin D-Dimer-E complex | AID 720508 | inhibition, % at 8.3 µM | FP displacement of FITC-Tn7 peptide from fibrin DD(E); 0% = median of compound wells per plate | P02675 | 370,000 compounds, 0.13% hits;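 active = inhibition above the mean of compounds falling within the control limits plus 3 SD of them, cut at about 14% in these data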;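 note: 0% = plate median of compound wells and 100% = 10 µM Aha-Tn7 peptide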
# Target sequence (P02675 whole entry, looked up): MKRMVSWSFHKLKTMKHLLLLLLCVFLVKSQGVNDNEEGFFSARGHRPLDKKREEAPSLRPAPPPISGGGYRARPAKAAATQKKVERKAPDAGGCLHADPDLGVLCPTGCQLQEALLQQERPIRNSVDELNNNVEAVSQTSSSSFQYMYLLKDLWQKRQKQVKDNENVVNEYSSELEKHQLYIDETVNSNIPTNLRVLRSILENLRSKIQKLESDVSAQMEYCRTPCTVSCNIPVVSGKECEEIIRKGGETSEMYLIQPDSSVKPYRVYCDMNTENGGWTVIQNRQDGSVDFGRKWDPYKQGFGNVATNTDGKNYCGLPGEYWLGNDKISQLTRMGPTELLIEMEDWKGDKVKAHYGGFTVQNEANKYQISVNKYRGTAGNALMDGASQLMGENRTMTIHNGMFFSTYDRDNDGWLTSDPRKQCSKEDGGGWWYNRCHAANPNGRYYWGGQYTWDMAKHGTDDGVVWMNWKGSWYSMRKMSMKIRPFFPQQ
#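 Measure: % inhibition scaled between sample-field median and high-control FP; Test system: human fibrin DD(E); Quantity: 2 µM final DD(E) protein; Doses: one dose, 8.3 µM nominal; Schedule: compound with protein 10 min, then 3 h after probe, room temperature; Detection: fluorescence polarization; Medium: Tris buffer with calcium and detergent, pH 7.8.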
# CAL PDZ FP-2 = human CAL PDZ-peptide interaction inhibition; Q9HD26; purified CAL PDZ, TMR-peptide fluorescence polarization, 1 h; AID 504414; inhibition, % at 20 µM; 330,000 compounds, 0.02% hits;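 active = highest replicate inhibition of at least 40%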;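 note: plate controls were DMSO neutral control wells for no effect and unlabeled competitor peptide control wells for full effect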
#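 Test system: tagged CAL PDZ domain / Buffer or medium: sodium phosphate/NaCl buffer pH 7.4 with TCEP, IgG, Thesit / Reagent: TMR-labelled reporter peptide T*-PRC34 bound in PDZ groove / Compound dosing: single point, 20 µM / Schedule: 1 h incubation at room temperature before polarization reading / Technique: fluorescence polarization (mP) / Benchmarks: unlabelled peptide, DMSO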
# ARNT-TACC3 inh = disruptors of human ARNT/TACC3 interaction; AlphaScreen His-ARNT PAS-B/GST-TACC3 binding, luminescence; TACC3 fragment carries E629A point mutation; inhibition, % at 9.99 µM; 390,000 compounds, 0.66% hits; AID 623870;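 active = mean inhibition of replicates at least 50% and at least half of replicates each reaching 50%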;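 note: 0% = complete ARNT plus TACC3 wells and 100% = ARNT alone without TACC3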
# Tn6 DDE FP = DD(E)-Tn6 binding inhibition, primary FP screen | P02675 | Fibrin DD(E) TRITC-Tn6 fluorescence polarization displacement | inhibition, % at 8.3 µM | 370,000 compounds, 0.21% hits;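 active = inhibition above a per-campaign cutoff: mean of compounds within control limits plus 3 SD, cut at about 15% in these data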;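 note: 0% = median of all compound wells on the plate and 100% = blocking peptide control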
# GRK2 inh confirm = human GRK2 inhibition confirmation, cherry pick 1; shares compounds with GRK2 aptamer HTS; bead-bound GRK2, FAM-aptamer displacement, flow cytometry; aptamer displacement, % at 10 µM; 2,000 compounds, 4% hits; AID 504451;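 active = aptamer displacement above 40%, near three times the noise of non-fluorescent compounds, on plates passing quality checks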;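 note: negative values mostly reflect intrinsic compound fluorescence rather than true enhancement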
# FAM quench CP1 = counter-screen for GRK2 aptamer inhibitors: fluorescent aptamer quenchers; shares compounds with GRK2 aptamer HTS; 2,000 tested, under 10 active; AID 504580; fluorescence response (% of DMSO), % at 10 µM; Carboxyfluorescein RNA aptamer on beads, flow cytometry quenching; active compounds read low;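 active = compounds that quench the bead-bound fluorescent RNA probe, cutting fluorescence to under half of the solvent control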;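 note: counterscreen run without GRK2 so only probe quenching by compound is measured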
# GRK2 CP2 = human GRK2 inhibition confirmation, cherry pick 2 | shares compounds with GRK2 aptamer HTS | inhibition of aptamer binding, % at 10 µM | bead-bound GRK2, FAM-aptamer displacement, flow cytometry | 360 tested, under 10 active;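 active = inhibition of aptamer binding above 40%, about triple the noise seen with nonglowing compounds, on plates passing quality control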;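 note: negative values mostly come from compounds that fluoresce themselves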
# FAM quench CP2 = counter-screen for GRK2 binding hits: quenchers of fluorescent RNA aptamer | 360 tested, under 10 active | carboxyfluorescein RNA aptamer beads, flow cytometry quenching; active compounds read low | shares compounds with GRK2 aptamer HTS | fluorescence response vs DMSO, % at 10 µM;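 active = response vs DMSO under 50%, meaning signal dropped by over half, treated as fluorescence quencher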;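 note: labelled aptamer on streptavidin beads without GRK2 as a quench counter-screen; 100% = bead fluorescence of DMSO wells and lower means quenching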
# * = called active by the depositor; / = no result shown. Most compounds without a hit are left out; they make up all but 1.8% or so of the library.
SMILES,GRK2 aptamer HTS,CAL PDZ FP-1,Tn7 DDE FP,CAL PDZ FP-2,ARNT-TACC3 inh,Tn6 DDE FP,GRK2 inh confirm,FAM quench CP1,others
CS(=O)(=O)Oc1ccc2c(c1)O/C(=C\C=C\c1ccccc1)C2=O,49*,/,-2,0,8,1,-5,97,
Cc1ccnc(NC(=O)CCS(=O)(=O)c2ccccc2)c1,14,-4,-1,-3,-7,8,8,97,
O=C(C(=Cc1ccc(O)cc1)c1ccccc1)c1ccccc1,/,/,-6,/,/,-7,/,/,
COc1cc2c(cc1OC)C(C)N(C(=O)c1cccs1)CC2 (stereo not drawn),81*,-1,-3,-2,-6,7,-4,102,
S=C(N=Nc1ccccc1)NNc1ccccc1,42*,-4,-3,-1,44,-4,-5,98,
Cc1ccc(-c2noc(CSc3nnc(-c4ccncc4)n3-c3ccc(C)cc3)n2)cc1,99*,-3,0,-1,6,-8,-1,95,
O=C(c1ccc(F)cc1)N1CCN(S(=O)(=O)c2ccc3c(c2)OCCO3)CC1,/,/,7,/,/,-4,/,/,
CC1CCN(S(=O)(=O)c2ccc(C(=O)OC(C)C(=O)NC3CCCCC3C)cc2)CC1 (stereo not drawn),0,/,-6,0,2,-3,-23,98,
CCN(CCCNC(=O)Cn1ncc2c(=O)oc3ccccc3c21)c1cccc(C)c1,74*,/,-5,0,-11,1,1,96,
Cc1ccc(-c2cccc(C3CC=CC4C3C(=O)N(Cc3ccccc3)C4c3cc(C)ccc3F)c2)cc1 (stereo not drawn),4,0,-5,1,-1,1,1,102,
O=C(NCc1ccccc1)C(c1ccncc1)N(C(=O)c1csnn1)c1ccccc1F (stereo not drawn),95*,-3,-5,-3,1,8,0,99,
CCc1cccc(NC(=O)C2CCCN(c3ncnc4c3nc3n4CCCCC3)C2)c1 (stereo not drawn),0,7,-6,-2,-4,5,4,102,
CCSc1nnc(NC(=O)C2CC2c2ccccc2)s1 (stereo not drawn),3,-1,7,-2,/,3,/,/,
Cc1nnc(C)c2c(C)n(Cc3ccc4c(c3)OCO4)c(C)c12,64*,-1,1,-1,14,-1,-13,93,
CCCCC(=O)Nc1nc2c(OC)cc([N+](=O)[O-])cc2s1,0,/,1,0,-3,6,/,/,
CCCn1cc(NC(=O)c2cc(-c3ccccc3)on2)cn1,0,0,-2,-4,-3,-7,/,/,
CC1(C)CC(=O)C2=C(C1)N(Cc1ccco1)C(=O)NC2(C(F)(F)F)C(F)(F)F,0,-3,-4,-2,-24,0,/,/,
CCNc1nc(NCC)n2c(SCC(=O)Nc3ccccc3OC(F)F)nnc2n1,22,2,-2,0,-4,-2,/,/,GRK2 CP2=-2;FAM quench CP2=101
COc1cccc(OC)c1C(=O)Nc1ccc(N2CCCC2)cc1,100*,-2,4,0,3,-11,3,93,
Cc1cc(NC(=O)CCS(=O)(=O)c2ccc3c(c2)NC(=O)C(C)S3)ccc1Br (stereo not drawn),3,2,/,0,1,/,/,/,GRK2 CP2=19;FAM quench CP2=102
COc1ccc(-c2nc(C#N)c(NCCN(C)C)o2)cc1,49*,/,0,0,0,4,-4,102,
NS(=O)(=O)c1ccc(NC(=O)CSc2nc3ccccc3c(=O)n2Cc2ccncc2)cc1,2,-5,-6,-1,0,7,/,/,
COc1ccc(CC(=O)OCc2csc(CC(=O)Nc3ccc(C)cc3)n2)cc1,0,/,-9,0,-1,1,/,/,
Cc1ccc(-c2csc(N(CCCN3CCOCC3)C(=O)c3ccco3)n2)cc1,1,-5,-5,-4,6,1,-3,102,
CC(C)NC(=O)NC(=O)CSc1nnc(COc2ccccc2Cl)o1,71*,-4,2,/,34,1,-3,103,
OC[C@H]1Nc2ccc(C#Cc3ccccc3)cc2[C@@H]2[C@H]1CCN2Cc1nccs1,/,/,/,/,10,/,/,/,
COc1ccc2nc(NC(=O)C3CCCN(S(=O)(=O)c4cccc5nonc45)C3)sc2c1 (stereo not drawn),87*,/,-2,0,-1,0,0,102,
CCC1(c2ccccc2)NC(=O)N(CC(=O)NNC(=O)COc2ccc(Cl)cc2C)C1=O (stereo not drawn),0,-3,6,-1,/,9,/,/,
